# Experimental data from different studies.
# Read-out: metabolic stability
SMILES,system,conditions,half-life
CCOc1ccc2ccc(=O)oc2c1,"male Sprague-Dawley rat, hepatocytes",1 µM,13.1 min
O=C1CC[C@H](N2Cc3cc(N4CCN(CC5CCN(c6ccc([C@@H]7c8ccc(O)cc8CC[C@@H]7c7ccccc7)cc6)CC5)CC4)ccc3C2=O)C(=O)N1,"Sprague-Dawley rat, hepatocytes",1 µM,83 min
CCN(CC)CCNC(=O)c1c(C)[nH]c(/C=C2\C(=O)Nc3ccc(F)cc32)c1C,"rat, liver microsomes",1 µM,77 min
CN(C)C(=O)c1cc2cnc(Nc3ccc(N4CCNCC4)cn3)nc2n1C1CCCC1,"rat, liver microsomes","1 µM, pH 7.4",49.8 min
O=c1ccc2ccc(O)cc2o1,"Sprague-Dawley rat, hepatocytes",1 µM,11.4 min
O=C(c1ccc(F)cc1)C1CCN(CCn2c(=O)[nH]c3ccccc3c2=O)CC1,"rat, liver microsomes",,17.8 min
O=c1ccc2ccc(O)cc2o1,"rat, liver microsomes",,2.42 min
CC(=O)c1c(C)c2cnc(Nc3ccc(N4CCNCC4)cn3)nc2n(C2CCCC2)c1=O,"rat, liver microsomes","1 µM, pH 7.4",90.4 min
